Data as given in ChEMBL document CHEMBL3997773, “Synthesis of C-4-Substituted Steviol Derivatives and Their Inhibitory Effects against Hepatitis B Virus” (J Nat Prod, 2016).
Active and inactive are the calls of the source. The calls are words filed in the database; no cut-off is given here.

Legend:
[1] = Selectivity index, ratio of TC50 for human HepG2.2.15 cells to IC50 for Hepatitis B virus subtype adw2 infected in human HepG2.2.15 cells assessed as inhibition of HBeAg secretion
[2] = Antiviral activity against Hepatitis B virus in human HepG2.2.15 cells assessed as inhibition of HBsAg secretion by EIA
[3] = Selectivity index, ratio of TC50 for human HepG2.2.15 cells to IC50 for Hepatitis B virus subtype adw2 infected in human HuH7 cells assessed as inhibition of viral DNA replication
[4] = Cytotoxicity against human HepG2.2.15 cells assessed as reduction in cell viability after 3 days by MTS assay; settings: read-out: TC50
[5] = (§1) Antiviral activity against Hepatitis B virus subtype adw2 infected in human HuH7 cells assessed as inhibition of viral DNA replication by RT-PCR method; format: functional, cell-based; settings: Huh-7
[6] = Antiviral activity against Hepatitis B virus subtype adw2 infected in human HepG2.2.15 cells assessed as inhibition of HBeAg secretion by EIA
[7] = Selectivity index, ratio of TC50 for human HepG2.2.15 cells to IC50 for Hepatitis B virus subtype adw2 infected in human HuH7 cells assessed as inhibition of HBsAg secretion
[8] = Antiviral activity against Hepatitis B virus in human HepG2.2.15 cells assessed as inhibition of viral DNA replication by RT-PCR method
[9] = Antiviral activity against Hepatitis B virus subtype adw2 in human HepG2.2.15 cells assessed as inhibition of viral DNA replication by RT-PCR method
[10] = tested on: Hepatitis B virus subtype adw2; experiment: Antiviral activity against Hepatitis B virus subtype adw2 infected in human HepG2.2.15 cells assessed as inhibition of HBsAg secretion by EIA
[11] = tested on: Hepatitis B virus subtype adw2; experiment: as §1; format: functional, cell-based
[12] = tested on: Hepatitis B virus subtype adw2; experiment: Antiviral activity against Hepatitis B virus subtype adw2 infected in human HepG2.2.15 cells assessed as inhibition of HBeAg secretion by EIA
[13] = Antiviral activity against Hepatitis B virus subtype adw2 infected in human HuH7 cells assessed as inhibition of HBsAg secretion by EIA; format: functional, cell-based; settings: Huh-7
[14] = Antiviral activity against Hepatitis B virus subtype adw2 infected in human HuH7 cells assessed as reduction in HBx level at 5 ug/ml after 2 days by immunoblot method relative to control; format: functional
Summary of the method: (§2)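 Huh7 cells were transfected with pHBV1.2 (1.2-fold HBV adw2 genome) for 2 days, then exposed to 2.5, 5 or 10 μg/mL for another 2 days. Whole-cell protein was extracted with protease inhibitors. SHBs, HBcAg and HBx were detected by immunoblot, with α-tubulin for comparison.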

[15] = Antiviral activity against Hepatitis B virus subtype adw2 infected in human HuH7 cells assessed as reduction in HBcAg level at 5 ug/ml after 2 days by immunoblot method relative to control; format: functional
Summary of the method: as §2

[16] = tested on: Hepatitis B virus subtype adw2; experiment: Antiviral activity against Hepatitis B virus subtype adw2 infected in human HuH7 cells assessed as inhibition of viral DNA replication at 10 uM after 2 days by RT-PCR method; format: functional, cell-based
Summary of the method: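 Huh7 cells transfected with pHBV1.2, a plasmid carrying 1.2-fold of the HBV adw2 genome, for 2 days, then treated for another 2 days. Secreted viral particles were isolated from the culture medium and extracellular HBV DNA quantified by real-time PCR against untreated or vehicle controls; n = 3.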

`C=C1C[C@@]23CC[C@H]4[C@@](C)(CCC[C@@]4(C)N=C=O)[C@@H]2CC[C@]1(O)C3` gave a selectivity ratio [1] of 11.8, an IC50 [2] of 19.1 µM and a selectivity ratio [3] of 11.2. The CC50 at 72 h [4] was 337 µM, the IC50 [5] was 30 µM and the IC50 [6] was 28.5 µM. For the same molecule, the selectivity ratio [7] was 17.6.

`C=C1C[C@@]23CC[C@H]4[C@@](C)(CCC[C@@]4(C)NC(=O)c4ccc(I)cc4)[C@@H]2CC[C@]1(O)C3` showed a selectivity ratio [1] of 17.3, an IC50 [2] of 14.2 µM and a selectivity ratio [3] of 18.8. For the same molecule, the CC50 at 72 h [4] was 413 µM, the IC50 [8] was 21.9 µM and the IC50 [6] was 23.9 µM. For the same molecule, the selectivity ratio [7] was 29.1.

For `C=C1C[C@@]23CC[C@H]4[C@@](C)(CCC[C@@]4(C)NC(=O)Nc4ccc(OC)cc4)[C@@H]2CC[C@]1(O)C3`, the IC50 [2] was 11.7 to 14 µM, the IC50 [9] was 14.7 µM and the IC50 [6] was 7.7 to 13.6 µM.

With `C=C1C[C@@]23CC[C@H]4[C@@](C)(CCC[C@@]4(C)NC(=O)c4ccc(Br)cc4)[C@@H]2CC[C@]1(O)C3` the inhibition [10] was “Active”, the inhibition [11] was “Active” and the inhibition [12] was “Active”.

With `C=C1C[C@@]23CC[C@H]4[C@@](C)(CCC[C@@]4(C)NC(=O)c4ccccc4)[C@@H]2CC[C@]1(O)C3` the inhibition [10] was “Active”, the inhibition [11] was “Active” and the inhibition [12] was “Active”.

In the case of `C=C1C[C@@]23CC[C@H]4[C@@](C)(CCC[C@@]4(C)NC(=O)Nc4ccc(Br)cc4)[C@@H]2CC[C@]1(O)C3`, the inhibition [10] is reported as “Active” and the inhibition [12] is reported as “Active”.

With `C=C1C[C@@]23CC[C@H]4[C@@](C)(CCC[C@@]4(C)NC(=O)c4ccc(C#N)cc4)[C@@H]2CC[C@]1(O)C3` the selectivity ratio [1] was 9.2, the IC50 [13] was 8.3 µM and the selectivity ratio [3] was 13.9. It also gave a CC50 at 72 h [4] of 125 µM, an IC50 [8] of 9 µM and an IC50 [6] of 13.6 µM. It also gave a selectivity ratio [7] of 15.1.

For `C=C1C[C@@]23CC[C@H]4[C@@](C)(CCC[C@@]4(C)NC(=O)CCCCC)[C@@H]2CC[C@]1(O)C3`, the inhibition [10] was “Active”, the inhibition [11] was “Active” and the inhibition [12] was “Active”.

With `C=C1C[C@@]23CC[C@H]4[C@@](C)(CCC[C@@]4(C)NC(=O)c4ccc(OCC)cc4)[C@@H]2CC[C@]1(O)C3` the selectivity ratio [1] was 16.6, the IC50 [13] was 2.7 µM and the selectivity ratio [3] was 14.1. The CC50 at 72 h [4] was 56.3 µM, the IC50 [8] was 4 µM and the IC50 [6] was 3.4 µM. For the same molecule, the selectivity ratio [7] was 20.9.

With `C=C1C[C@@]23CC[C@H]4[C@@](C)(CCC[C@@]4(C)NC(=O)CCCC)[C@@H]2CC[C@]1(O)C3` the inhibition [10] was “Active”, the inhibition [11] was “Active” and the inhibition [12] was “Active”.

With `O=c1[nH]cc(F)c(=O)[nH]1` [FLUOROURACIL] the CC50 at 72 h [4] was 228 µM.

Work on `C=C1C[C@@]23CC[C@H]4[C@@](C)(CCC[C@@]4(C)NC(=O)Nc4ccc(Cl)cc4)[C@@H]2CC[C@]1(O)C3` yielded an IC50 [13] of 8 µM, an IC50 [9] of 4.5 µM and a selectivity ratio [3] of 6.6. It also gave an IC50 [6] of 5 µM.

For `C=C1C[C@@]23CC[C@H]4[C@@](C)(CCC[C@@]4(C)NC(=O)Nc4ccc(F)cc4)[C@@H]2CC[C@]1(O)C3`, the inhibition [10] was “Active” and the inhibition [12] was “Active”.

With `C=C1C[C@@]23CC[C@H]4[C@@](C)(CCC[C@@]4(C)NC(=O)c4ccc(Cl)cc4)[C@@H]2CC[C@]1(O)C3` the inhibition [10] was “Active”, the inhibition [11] was “Active” and the inhibition [12] was “Active”.

Molecule `C=C1C[C@@]23CC[C@H]4[C@@](C)(CCC[C@@]4(C)NC(=O)Nc4ccc(OC)c(OC)c4)[C@@H]2CC[C@]1(O)C3` has an IC50 [2] of 11.7 to 14 µM, an IC50 [9] of 14.3 µM and an IC50 [6] of 7.7 to 13.6 µM.

With `C=C1C[C@@]23CC[C@H]4[C@@](C)(CCC[C@@]4(C)NC(C)=O)[C@@H]2CC[C@]1(O)C3` the inhibition [10] was “Active”, the inhibition [11] was “Active” and the inhibition [12] was “Active”.

For `C=C1C[C@@]23CC[C@H]4[C@@](C)(CCC[C@@]4(C)NC(=O)CC)[C@@H]2CC[C@]1(O)C3`, the inhibition [10] was “Active” and the inhibition [12] was “Active”.

For `Nc1ccn([C@@H]2CS[C@H](CO)O2)c(=O)n1` [LAMIVUDINE], the “fold change (FC)” value [14] was 0.17, the selectivity ratio [3] was 22 and the CC50 at 72 h [4] was 2360 µM. The IC50 [8] was 108 µM and the “fold change (FC)” value [15] was 0.21.

For `C=C1C[C@@]23CC[C@H]4[C@@](C)(CCC[C@@]4(C)NC(=O)CCC)[C@@H]2CC[C@]1(O)C3`, the inhibition [10] was “Active” and the inhibition [12] was “Active”.

In the case of `C=C1C[C@@]23CC[C@H]4[C@@](C)(CCC[C@@]4(C)NC(=O)Nc4ccccc4)[C@@H]2CC[C@]1(O)C3`, the IC50 [13] is reported as 33.5 µM.

With `C=C1C[C@@]23CC[C@H]4[C@@](C)(CCC[C@@]4(C)NC(=O)c4ccc(F)cc4)[C@@H]2CC[C@]1(O)C3` the inhibition [10] was “Active”, the inhibition [11] was “Active” and the inhibition [12] was “Active”.

With `C=C1C[C@@]23CC[C@H]4[C@@](C)(CCC[C@@]4(C)NC(=O)c4ccc(C)cc4)[C@@H]2CC[C@]1(O)C3` the inhibition [10] was “Active”, the inhibition [11] was “Active” and the inhibition [12] was “Active”.

In the case of `C=C1C[C@@]23CC[C@H]4[C@@](C)(CCC[C@@]4(C)NC(=O)c4ccc(OC)cc4)[C@@H]2CC[C@]1(O)C3`, the inhibition [10] is reported as “Active”, the inhibition [11] is reported as “Active” and the inhibition [12] is reported as “Active”.

For `C=C1C[C@@]23CC[C@H]4[C@@](C)(CCC[C@@]4(C)N)[C@@H]2CC[C@]1(O)C3`, the selectivity ratio [1] was 5.4, the IC50 [2] was 30.7 µM and the selectivity ratio [3] was 4.7. For the same molecule, the CC50 at 72 h [4] was 169 µM, the IC50 [8] was 35.8 µM and the IC50 [6] was 31.2 µM. For the same molecule, the selectivity ratio [7] was 5.5.

Work on `C=C1C[C@@]23CC[C@H]4[C@@](C)(CCC[C@@]4(C)C(=O)O)[C@@H]2CC[C@]1(O)C3` [STEVIOL] yielded a selectivity ratio [1] of 28.6, an IC50 [13] of 20.8 µM and a selectivity ratio [3] of 23.8. For the same molecule, the CC50 at 72 h [4] was 474 µM, the IC50 [5] was 19.9 µM and the IC50 [6] was 16.6 µM. For the same molecule, the selectivity ratio [7] was 22.8.

In the case of `COc1ccc(C[C@H]2NC[C@H](O)[C@H]2OC(C)=O)cc1`, the inhibition [16] is reported as “inactive”.

Work on `C=C1C[C@@]23CC[C@H]4[C@@](C)(CCC[C@@]4(C)NC(=O)Nc4ccc(C)cc4)[C@@H]2CC[C@]1(O)C3` yielded an IC50 [2] of 59.6 µM.

With `C=C1C[C@@]23CC[C@H]4[C@@](C)(CCC[C@@]4(C)NC(=O)c4ccc(CC)cc4)[C@@H]2CC[C@]1(O)C3` the inhibition [10] was “Active”, the inhibition [11] was “Active” and the inhibition [12] was “Active”.

For `C=C1C[C@@]23CC[C@H]4[C@@](C)(CCC[C@@]4(C)NC(=O)c4cccs4)[C@@H]2CC[C@]1(O)C3`, the inhibition [10] was “Active”, the inhibition [11] was “Active” and the inhibition [12] was “Active”.

`C=C1C[C@@]23CC[C@H]4[C@@](C)(CCC[C@@]4(C)NC(=O)Nc4cc(OC)c(OC)c(OC)c4)[C@@H]2CC[C@]1(O)C3` showed an IC50 [2] of 11.7 to 14 µM, an IC50 [9] of 6.3 µM and an IC50 [6] of 7.7 to 13.6 µM.
